We go through 17 molecules from ChEMBL document CHEMBL1143581, “Cationic chalcone antibiotics. Design, synthesis, and mechanism of action” (2005).

In brackets after ≈: the same amount, converted by molar mass. Activity calls are given as the source filed them. The calls are words filed in the database; no cut-off is given here.

The subject of assay [1] is Escherichia coli. Nature of the assay: (§1) Minimum inhibitory concentration against Escherichia coli ATCC 25922; NA=not active. The format is functional, organism-based. In outline: (§2)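 Broth microdilution per NCCLS in Mueller-Hinton medium, run in triplicate, with an added uninoculated compound dilution series in case of precipitation. MIC read as the lowest concentration preventing visible growth; reported values are the mean of three experiments.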

Assay [2] concerns Staphylococcus aureus. The assay is described as follows: Minimum inhibitory concentration against Staphylococcus aureus ATCC 33591 (resistant to methicillin). The format is functional.
Assay [3] relates to Enterococcus faecium. Nature of the assay: Minimum inhibitory concentration against Enterococcus faecium […]. In kind it is functional.
Assay [4] concerns Enterococcus faecium. The assay is described as follows: Minimum inhibitory concentration against Enterococcus faecium 17501 (vancomycin-resistant clinical isolate). The format is functional.
In assay [5] the test system is Staphylococcus aureus. The assay is described as follows: Effect on bacterial membrane integrity was determined by using SYTO9 green fluorescent […]. In kind it is functional, Bacteria. In outline: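 Incubated 15 min at 37 °C with agitation, then resuspended to OD600 ~0.4 and stained with BacLight (SYTO-9/propidium iodide) 15 min dark. Excitation 485 nm, emission 530/630 nm; green/red ratio normalized to untreated control.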

Assay [6] in a line: Percent lysis of human erythrocytes after exposed to test compound was measured as hemolysis. The format is functional.
Assay [7] relates to Escherichia coli. Described as §1. The format is functional, organism-based. This is another data set of the same source.
The test system of assay [8] is Enterococcus faecium. The assay is described as follows: Minimum inhibitory concentration against Enterococcus faecium […]; NA=not active. In kind it is functional, organism-based. In outline: as §2
The test system of assay [9] is Staphylococcus aureus. The assay is described as follows: Minimum inhibitory concentration against Staphylococcus aureus ATCC 33591 (resistant to methicillin); NA=not active. The format is functional, organism-based.
The test system of assay [10] is Enterococcus faecium. The assay is described as follows: Minimum inhibitory concentration against Enterococcus faecium 17501 (vancomycin-resistant clinical isolate); NA=not active. In kind it is functional, organism-based.
The test system of assay [11] is Escherichia coli. The assay is described as follows: Minimum inhibitory concentration against Escherichia coli ATCC 25922. In kind it is functional. A digest of the protocol:
as §2

The MIC is the least concentration at which growth counts as inhibited. In the case of `Cc1cc(C)cc(-c2ccc(OCCN(C)C)c(/C=C/C(=O)c3ccccc3N)c2)c1`, the MIC entry in assay [1] is “inactive”. Moreover, the MIC in assay [2] came to 5 µM (≈ 2.07 µg/mL); in assay [3] it was 10 µM (≈ 4.15 µg/mL); in assay [4], 5 µM (≈ 2.07 µg/mL).

`O=C(O)c1cn(C2CC2)c2cc(N3CCNCC3)c(F)cc2c1=O` [CIPROFLOXACIN] gave a Membrane integrity in [5] of 102%. It took 2 µM (≈ 0.663 µg/mL) to inhibit growth in [2] (MIC). This molecule also returned a Hemolysis in assay [6] of 0%.

For the molecule `Cc1cc(C)cc(-c2ccc(OCCN(C)C)c(/C=C/C(=O)c3ccc(N)cc3)c2)c1`, the MIC in assay [2] was 10 µM (≈ 4.15 µg/mL); in assay [3] it was 20 µM (≈ 8.29 µg/mL); in assay [4], 10 µM (≈ 4.15 µg/mL). Also, in [7], the MIC result was “inactive”.

In the case of `Cc1cc(C)cc(-c2ccc(OCCN(C)C)c(/C=C/C(=O)c3cccc(N)c3)c2)c1`, the MIC in assay [2], in assay [3] and in [4] was 10 µM (≈ 4.15 µg/mL) in each case. Besides, the MIC result in [7] is “inactive”.

Consider `COc1ccc(C(=O)/C=C/c2cc(-c3cccc(CO)c3)ccc2N2CCN(C)CC2)c(F)c1`, for which the MIC result in assay [8], in assay [9] and in assay [10] was “inactive” each time.

As for `COc1ccc(C(=O)/C=C/c2cc(-c3ccccc3OC)ccc2N2CCN(C)CC2)c(F)c1`, the Membrane integrity in assay [5] is on record as 0%. Besides, the results for the MIC in [2], in assay [3] and in assay [4] were 10 µM (≈ 4.61 µg/mL), 20 µM (≈ 9.21 µg/mL) and 10 µM (≈ 4.61 µg/mL), respectively. The molecule also came in with a Hemolysis in [6] of 80%.

In the case of `COc1ccc(C(=O)/C=C/c2cc(-c3ccccc3OC)ccc2N2CCN(C(C)=O)CC2)c(F)c1`, the MIC entry in [8], in assay [9] and in [10] was “inactive” throughout.

In the case of `C=CC(C)(C)c1cc(/C=C/C(=O)c2ccc(O)cc2)c(OC)cc1O` [LICOAGROCHACONE A], in assay [5], the Membrane integrity is on record as 0%. In addition, the MIC in assay [2] is 40 µM (≈ 13.5 µg/mL); in assay [3] it was 75 µM (≈ 25.4 µg/mL); in assay [4], 40 µM (≈ 13.5 µg/mL). The molecule also showed a Hemolysis in assay [6] of 100%.

In the case of `CN(C)CCNc1cccc(C(=O)/C=C/c2cc(N3CCN(C)CC3)ccc2-c2ccccc2)c1`, the MIC in [2], in assay [3] and in [4] was 75 µM (≈ 35.1 µg/mL) throughout. Further, the MIC result in assay [7] is “inactive”.

For `COc1ccc(C(=O)/C=C/c2cc(-c3cc(C)cc(C)c3)ccc2OCCN(C)C)c(CN(C)C)c1`, in [5], the Membrane integrity is listed as 2%. The MIC amounted to 75 µM (≈ 36.5 µg/mL) in assay [11], 5 µM (≈ 2.43 µg/mL) in [2], 5 µM (≈ 2.43 µg/mL) in assay [3] and 5 µM (≈ 2.43 µg/mL) in [4]. The same molecule returned a Hemolysis in [6] below 1%.

As to `CN(C)CCNc1cccc(C(=O)/C=C/c2ccc(N3CCN(C)CC3)c(-c3ccccc3)c2)c1`, the MIC in assay [2] was determined as 75 µM (≈ 35.1 µg/mL); in assay [3], 150 µM (≈ 70.3 µg/mL); in assay [4], 75 µM (≈ 35.1 µg/mL). Also, the MIC entry in [7] was “inactive”.

`CN(C)CCOc1ccc(C(=O)/C=C/c2ccc(Cl)cc2Cl)cc1`: the Membrane integrity in assay [5] is 0%. The MIC in assay [2], in assay [3] and in assay [4] was 40 µM (≈ 14.6 µg/mL) each time. Besides, the Hemolysis in [6] is 100%.

Regarding `Cc1cc(C)cc(-c2ccc(N3CCNCC3)c(/C=C/C(=O)c3cccc(NCCN(C)C)c3)c2)c1`, the Membrane integrity in assay [5] worked out at 3%. The MIC in assay [11] is 5 µM (≈ 2.41 µg/mL); in assay [2] it was 2 µM (≈ 0.965 µg/mL); in assay [3], 5 µM (≈ 2.41 µg/mL); in assay [4] it was 5 µM (≈ 2.41 µg/mL). This molecule also gave a Hemolysis in [6] of 0%.

Turning to `COc1ccc(C(=O)/C=C/c2cc(-c3ccc(C(F)(F)F)cc3)ccc2N2CCN(C)CC2)c(F)c1`, the MIC result in assay [8], in assay [9] and in assay [10] was “inactive” each time.

With `Cc1cc(C)cc(-c2ccc(N(C)CCN(C)C)c(/C=C/C(=O)c3cccc(NCCN(C)C)c3)c2)c1`, the MIC in assay [11] was 20 µM (≈ 9.97 µg/mL); in assay [2], 10 µM (≈ 4.99 µg/mL); in assay [3], 10 µM (≈ 4.99 µg/mL); in assay [4], 10 µM (≈ 4.99 µg/mL).

Turning to `Cc1cc(C)cc(-c2ccc(OCCN(C)C)c(/C=C/C(=O)c3ccc(CN(C)C)cc3)c2)c1`, the minimum inhibitory concentration (MIC) in assay [11] is 20 µM (≈ 9.13 µg/mL); in [2], 5 µM (≈ 2.28 µg/mL); in assay [3] it was 20 µM (≈ 9.13 µg/mL); in [4] it was 10 µM (≈ 4.57 µg/mL).

Molecule `CN(C)CCNc1ccc(C(=O)/C=C/c2ccccc2)cc1` displayed a minimum inhibitory concentration (MIC) in [2] of 300 µM (≈ 88.3 µg/mL). For the same molecule, the MIC result in assay [8] and in assay [10] was “inactive” throughout.
